From ChEMBL document CHEMBL4765334, “Chemical profiling of HIV-1 capsid-targeting antiviral PF74” (Eur J Med Chem, 2020)

Assays:
TZM = assay: Cytotoxicity against human TZM-GFP cells incubated for 72 hrs by XTT assay; assay type: cell-based; details: tzm, 72 h
In short: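 TZM-GFP cells seeded at 1 × 10^4 per well and exposed continuously to increasing compound concentrations for 72 h. Viable cell number read by XTT proliferation kit. CC50 fitted as log(inhibitor) vs normalized response, variable slope, per independent assay and averaged. Run in duplicate, at least two independent experiments, reported as mean ± standard deviation.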

[1] = Stability of the compound in human plasma assessed as half life incubated for 3 hrs by LC-MS/MS analysis; assay type: ADME, cell-free
[2] = Stability of the compound in mouse plasma assessed as half life incubated for 3 hrs by LC-MS/MS analysis; assay type: ADME, cell-free
[3] = test system: Human immunodeficiency virus 1; assay: Binding affinity to covalently-crosslinked hexameric HIV1 capsid protein A14C/E45C/W184A/M185A mutant expressed in Escherichia coli BL21(DE3)RIL assessed as change in melting temperature at 20 uM incubated for 30 mins by thermal shift dye based fluorescence analysis
In short: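 Thermal shift: 15 μM CA121 in 50 mM sodium phosphate pH 8.0 with Sypro Orange and compound at 20 μM final or DMSO control. Heated 25 to 95 °C at 0.2 °C/10 s; fluorescence Ex 475–500, Em 520–590 nm. ΔTm = Tm(compound) − T0(DMSO) for CA hexamer melting.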

[4] = Metabolic stability at phase 1 in mouse liver microsomes assessed as half life at 1 uM by LC-MS/MS analysis; assay type: ADME, Microsome; details: for t1/2: microsomes, 1 µM; for half-life at 1 µM: liver microsomes
[5] = Metabolic stability at phase 1 in human liver microsomes assessed as half life at 1 uM by LC-MS/MS analysis; assay type: ADME, Microsome
[6] = test system: Human immunodeficiency virus 1; assay: Antiviral activity against HIV1 NL4-3 infected in human TZM-GFP cells assessed as number of GFP positive cells incubated for 48 hrs by imaging reader; assay type: functional, organism-based; details: Human immunodeficiency virus 1, NL4-3, TZM
In short: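 TZM-GFP cells seeded 1 × 10^4/well and given increasing compound concentrations 24 h later; infected with HIV-1 NL4-3 (MOI = 1) after a further 24 h. Read-out after 48 h: GFP-positive cell counts (LTR-driven) versus DMSO controls. EC50 fitted as log(inhibitor) vs normalized response, variable slope, per experiment and averaged; mean ± SD, duplicates, at least two independent experiments.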

[7] = test system: Human immunodeficiency virus 1; assay: Antiviral activity against HIV1 NL4-3 infected in human TZM-GFP cells assessed as number of GFP positive cells at 2 uM incubated for 48 hrs by imaging reader; assay type: functional; details: Human immunodeficiency virus 1, NL4-3, TZM
In short: (§1)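 TZM-GFP cells seeded 1 × 10^4/well; after 24 h medium replaced with compound at the stated single concentration, then 24 h later infected with HIV-1 (MOI = 1). After 48 h, GFP-positive cells counted by imaging and percent inhibition determined versus DMSO controls. Duplicate wells, at least two independent experiments.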

[8] = test system: Human immunodeficiency virus 1; assay: Antiviral activity against HIV1 NL4-3 infected in human TZM-GFP cells assessed as number of GFP positive cells at 20 uM incubated for 48 hrs by imaging reader; assay type: functional; details: Human immunodeficiency virus 1, NL4-3, TZM; in short: as §1

Structure (SMILES) | CC50 (TZM) [nM] | t1/2 [1] [min] | t1/2 [2] [min] | ΔTm [3] [°C] | t1/2 [4] [min] | t1/2 [5] [min] | EC50 [6] [nM] | half-life at 1 µM [4] [min] | inhibition at 2 µM [7] [%] | inhibition at 20 µM [8] [%]
CN(C(=O)[C@H](Cc1ccccc1)NC(=O)Cc1c[nH]c2ccccc12)c1cc(F)cc(F)c1 | < 50000 | > 360 | > 360 | 2.3 | 0.6 | 0.9 | 2500 | – | – | –
CC(C)n1cc(CC(=O)N[C@@H](Cc2ccccc2)C(=O)N(C)c2ccc(F)cc2)c2ccccc21 | 18000 | > 360 | > 360 | 6.5 | – | 0.9 | 370 | 0.5 | – | –
Cc1[nH]c2ccccc2c1CC(=O)N[C@@H](Cc1cccc(Br)c1)C(=O)N(C)c1ccccc1 | < 50000 | – | – | 3.4 | – | – | – | – | 0 | 94
CCn1c(C)c(CC(=O)N[C@@H](Cc2ccccc2)C(=O)N(C)c2ccc(F)cc2)c2ccccc21 | 19000 | > 360 | > 360 | 10.7 | – | 1 | 220 | 0.5 | – | –
CCn1cc(CC(=O)N[C@@H](Cc2ccccc2)C(=O)N(C)c2ccccc2)c2ccccc21 | 23000 | > 360 | > 360 | 6.7 | – | 0.9 | 310 | 0.5 | – | –
COc1cccc(N(C)C(=O)[C@H](Cc2ccccc2)NC(=O)Cc2c[nH]c3ccccc23)c1 | > 50000 | – | – | 1.3 | – | – | – | – | 41 | 97
Cc1[nH]c2ccccc2c1CC(=O)N[C@@H](Cc1ccccc1)C(=O)N(C)c1ccc(F)cc1 | > 50000 | > 360 | > 360 | 7 | – | 1 | 670 | 0.5 | – | –
CN(C(=O)[C@H](Cc1ccccc1)NC(=O)Cc1c[nH]c2ccccc12)c1ccc(Cl)nc1 | – | > 360 | > 360 | 4.9 | 0.7 | 2.1 | 260 | – | – | –
CN(C(=O)[C@H](Cc1ccccc1)NC(=O)Cc1c[nH]c2ccccc12)c1ccc(F)cc1 | > 100000 | > 360 | > 360 | 3.3 | – | 1.3 | 1800 | 0.5 | – | –
CCN(C(=O)[C@H](Cc1ccccc1)NC(=O)Cc1c(C)[nH]c2ccccc12)c1ccccc1 | 82000 | > 360 | > 360 | 8.5 | – | 0.9 | 250 | 0.5 | – | –
CCn1cc(CC(=O)N[C@@H](Cc2ccccc2)C(=O)N(C)c2ccc(F)cc2)c2ccccc21 | 18000 | > 360 | > 360 | 7.1 | – | 1.3 | 270 | 0.5 | – | –
CC(C)n1cc(CC(=O)N[C@@H](Cc2ccccc2)C(=O)N(C)c2ccccc2)c2ccccc21 | 21000 | > 360 | > 360 | 6 | – | 0.9 | 330 | 0.5 | – | –
Cc1ccc(N(C)C(=O)[C@H](Cc2ccccc2)NC(=O)Cc2c(C)[nH]c3ccccc23)cc1 | 72000 | > 360 | > 360 | 9.1 | – | 0.9 | 310 | 0.5 | – | –
Cc1[nH]c2ccccc2c1CC(=O)N[C@@H](Cc1ccccc1)C(=O)N(C)c1ccccc1 | – | > 360 | – | 7.4 | – | – | 610 | 0.6 | – | –
Cc1cccc(N(C)C(=O)[C@H](Cc2ccccc2)NC(=O)Cc2c[nH]c3ccccc23)c1 | > 50000 | – | – | 1.6 | – | – | – | – | 37 | 98
Cc1ccc(N(C)C(=O)[C@H](Cc2ccccc2)NC(=O)Cc2c[nH]c3ccccc23)cc1 | 66000 | > 360 | > 360 | 6.6 | 0.6 | 1.5 | 280 | – | – | –
CN(C(=O)[C@H](Cc1ccccc1)NC(=O)Cc1c[nH]c2ccccc12)c1cccc(Cl)c1 | < 50000 | – | – | 4.9 | – | – | – | – | 38 | 99.5
CCn1c(C)c(CC(=O)N[C@@H](Cc2ccccc2)C(=O)N(C)c2ccccc2)c2ccccc21 | 21000 | > 360 | > 360 | 10.8 | – | 1 | 280 | 0.5 | – | –
Cc1c(CC(=O)N[C@@H](Cc2ccccc2)C(=O)N(C)c2ccc(F)cc2)c2ccccc2n1C(C)C | 20000 | > 360 | > 360 | 7.5 | – | 0.6 | 320 | 0.5 | – | –
COc1ccc(N(C)C(=O)[C@H](Cc2ccccc2)NC(=O)Cc2c(C)[nH]c3ccccc23)cc1 | > 100000 | > 360 | > 360 | 8.4 | 0.7 | 1 | 630 | – | – | –
COc1ccc(N(C)C(=O)[C@H](Cc2ccccc2)NC(=O)Cc2c[nH]c3ccccc23)cc1 | > 100000 | > 360 | > 360 | 6.2 | 0.6 | 1.6 | 230 | – | – | –
CCN(C(=O)[C@H](Cc1ccccc1)NC(=O)Cc1c(C)n(C(C)C)c2ccccc12)c1ccccc1 | 23000 | – | – | 7 | – | – | – | – | 39 | 99.7
Cc1c(CC(=O)N[C@@H](Cc2ccccc2)C(=O)N(C)c2ccccc2)c2ccccc2n1C(C)C | 16000 | > 360 | > 360 | 7.8 | – | 0.6 | 280 | 0.5 | – | –
Cc1c(CC(=O)N[C@@H](Cc2ccccc2)C(=O)N(C)c2ccc(Cl)cc2)c2ccccc2n1C(C)C | 14000 | – | – | 8.5 | – | – | 150 | – | – | –
Cc1[nH]c2ccccc2c1CC(=O)N[C@@H](Cc1ccccc1)C(=O)Nc1ccc(C#N)cc1 | > 100000 | – | – | -0.6 | – | – | > 20000 | – | – | –
